Measured values taken from ChEMBL document CHEMBL1154082, “Inhibition of human vascular NADPH oxidase by apocynin derived oligophenols” (Bioorg Med Chem, 2009).
Activity calls are given as the source filed them. The rule behind the calls is not given here.

Key:
[1] = species: Homo sapiens; experiment: Inhibition of NADPH oxidase in human HUVEC assessed as inhibition of superoxide anion generation by DHE staining confocal microscopy
Outline: (§1)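 HUVEC in phenol red-free DMEM exposed to compound 0–1 mM for 2 h, washed twice in PBS, resuspended in fresh DMEM. NADPH oxidase activated with PMA (1 μM) for 30 min, then DHE (3 μM) for 30 min, then NADPH (100 μM); kept in dark. Oxyethidium red fluorescence imaged by confocal microscopy, qualitative.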

[2] = species: Homo sapiens; experiment: (§2) Inhibition of NADPH oxidase in human HUVEC assessed as inhibition of superoxide anion generation by cytochrome-C reduction assay
Outline: (§3)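 HUVEC (10^5 cells/mL) in phenol red-free DMEM, 10 min at 37°C. LDL (100 μg/mL) activates oxidase. Compound 0–1000 μM with NADPH 100 μM and cytochrome c 250 μM, ±SOD 200 μg/mL, 30 min at room temperature. A550 read. Superoxide taken from the SOD-inhibitable difference using ε 18.7 cm−1mM−1; triplicate.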

[3] = as §2; outline: as §3
[4] = Inhibition of p47phox/p22phox interaction by ELISA
[5] = species: Homo sapiens; experiment: Inhibition of NADPH oxidase in human HUVEC assessed as inhibition of superoxide anion generation up to 1 mM by DHE staining confocal microscopy; outline: as §1

## COC1=CC(C(C)=O)=C/C(=C2\C(=O)C(OC)=C(c3cc(C(C)=O)cc(OC)c3O)C(C(C)=O)=C2O)C1=O
[1]
  Activity: Active
[2]
  logIC50: -1.51
[3]
  IC50: 0.03 µM
[4]
  IC50: 0.0016 mM
  logIC50: 0.2

## COc1cc(C(C)=O)ccc1O [APOCYNIN]
[2]
  logIC50: 3.04
[3]
  IC50: 1090 µM
[4]
  IC50: 61 mM
  logIC50: 4.78
[5]
  Activity: inactive
